{
  "source": "ChEMBL document CHEMBL4028873",
  "about": "“The Discovery of a Dual TTK Protein Kinase/CDC2-Like Kinase (CLK2) Inhibitor for the Treatment of Triple Negative Breast Cancer Initiated from a Phenotypic Screen” (J Med Chem, 2017)",
  "key": {"[1]": {"biological_target": "T1, Dual specificity tyrosine-phosphorylation-regulated kinase 1A (Homo sapiens, UniProt Q13627)", "details": "3 uM"}, "[2]": {"biological_target": "T2, Dual specificity tyrosine-phosphorylation-regulated kinase 3 (Homo sapiens, UniProt O43781)", "T2 sequence (O43781 whole entry)": "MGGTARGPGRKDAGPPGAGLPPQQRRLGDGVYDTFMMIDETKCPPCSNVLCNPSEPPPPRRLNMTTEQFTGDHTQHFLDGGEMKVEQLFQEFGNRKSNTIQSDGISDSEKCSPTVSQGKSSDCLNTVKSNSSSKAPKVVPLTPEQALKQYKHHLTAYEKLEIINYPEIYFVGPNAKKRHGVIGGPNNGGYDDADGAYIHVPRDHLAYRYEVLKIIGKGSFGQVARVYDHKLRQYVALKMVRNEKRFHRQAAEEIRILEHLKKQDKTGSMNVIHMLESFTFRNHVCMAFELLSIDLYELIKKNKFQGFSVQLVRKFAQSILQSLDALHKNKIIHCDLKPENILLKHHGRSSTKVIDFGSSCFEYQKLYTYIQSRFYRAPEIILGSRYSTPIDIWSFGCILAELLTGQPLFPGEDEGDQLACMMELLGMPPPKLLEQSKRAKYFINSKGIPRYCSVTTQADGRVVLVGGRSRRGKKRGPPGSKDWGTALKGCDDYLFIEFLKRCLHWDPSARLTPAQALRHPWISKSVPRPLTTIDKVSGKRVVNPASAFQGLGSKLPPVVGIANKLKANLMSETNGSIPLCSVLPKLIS", "test": "Inhibition of human full length recombinant GST-tagged DYRK3 expressed in baculovirus by Z'-LYTE assay"}, "Mus musculus [3]": {"system": "Mus musculus", "test": "Toxicity in SCID mouse xenografted with human CAL51 cells assessed as loss in body weight at 10 mg/kg, iv administered every 3 days for 16 days relative to control", "assay_type": "organism-based", "details": "in vivo"}, "[4]": {"biological_target": "T3, Phosphatidylinositol 5-phosphate 4-kinase type-2 gamma (Homo sapiens) (UniProt Q8TBX8)", "T3 sequence (whole entry)": "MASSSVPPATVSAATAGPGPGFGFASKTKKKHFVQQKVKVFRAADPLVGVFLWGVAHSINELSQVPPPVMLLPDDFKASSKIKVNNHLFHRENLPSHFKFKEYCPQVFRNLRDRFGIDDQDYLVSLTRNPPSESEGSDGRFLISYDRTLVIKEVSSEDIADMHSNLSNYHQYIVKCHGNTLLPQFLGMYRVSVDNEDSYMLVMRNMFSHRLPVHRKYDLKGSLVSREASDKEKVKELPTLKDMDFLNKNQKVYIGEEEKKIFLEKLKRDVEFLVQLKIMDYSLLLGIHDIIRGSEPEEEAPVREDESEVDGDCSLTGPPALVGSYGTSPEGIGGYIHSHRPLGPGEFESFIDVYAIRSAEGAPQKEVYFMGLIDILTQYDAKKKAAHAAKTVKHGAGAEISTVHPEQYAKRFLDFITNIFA", "test": "Binding affinity to PIP4K2C in human HCT116 cell lysate at 3 uM after 1 hr by LC-MS/MS analysis", "method_in_brief": "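ActivX KiNative cellular kinase profiling. HCT-116 cells were grown in RPMI-1640 with 10% FBS and exposed to compound at 3 μM for 1 h, with DMSO-only controls. Cells were then washed with ice-cold PBS, scraped, pelleted and stored at −80 °C. Kinase binding was reported as percent occupancy relative to the untreated controls.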"}, "CAL-51 [5]": {"system": "CAL-51", "test": "Antiproliferative activity against human CAL51 cells xenografted in SCID mouse assessed as tumor growth inhibition at 10 mg/kg, iv administered every 3 days for 16 days relative to control", "assay_type": "functional", "details": "CAL-51, iv, read-out: TGI", "method_in_brief": "(§1)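 Mice bearing tumors of about 125 mm3 randomized (n = 8−10/group) and given compound intravenously at the listed doses and schedules. Tumors measured twice weekly by digital caliper on long and short axes; volume = width² × length/2.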"}, "[6]": {"test": "Clearance in SCID mouse at 5 mg/kg, iv", "assay_type": "ADME, organism-based", "details": "in vivo"}, "[7]": {"test": "Metabolic stability in human liver S9 fraction assessed as percent of compound remaining after 60 mins", "assay_type": "ADME, tissue-based", "details": "read-out: Stability"}, "[8]": {"biological_target": "Phosphorylase b kinase gamma catalytic chain, skeletal muscle/heart isoform (Homo sapiens, UniProt Q16816)", "sequence (Q16816 whole entry, looked up, canonical isoform)": "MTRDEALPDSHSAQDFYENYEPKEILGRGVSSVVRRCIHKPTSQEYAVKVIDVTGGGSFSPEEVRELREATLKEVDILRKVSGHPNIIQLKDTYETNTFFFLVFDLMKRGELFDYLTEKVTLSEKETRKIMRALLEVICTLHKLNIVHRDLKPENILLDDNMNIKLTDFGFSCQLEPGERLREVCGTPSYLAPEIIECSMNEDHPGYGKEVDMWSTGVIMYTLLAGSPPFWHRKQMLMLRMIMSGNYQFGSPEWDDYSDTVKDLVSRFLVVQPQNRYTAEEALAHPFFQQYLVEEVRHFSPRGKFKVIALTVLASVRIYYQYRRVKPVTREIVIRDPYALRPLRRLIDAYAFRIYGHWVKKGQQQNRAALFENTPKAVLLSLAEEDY", "details": "3 uM"}, "[9]": {"biological_target": "T1, Dual specificity tyrosine-phosphorylation-regulated kinase 1A", "test": "Inhibition of human full length GST-tagged DYRK1A expressed in baculovirus by Z'-LYTE assay"}, "CAL-51 [10]": {"system": "CAL-51", "test": "Antiproliferative activity against human CAL51 cells xenografted in SCID mouse assessed as tumor growth inhibition at 20 mg/kg, iv administered every 7 days for 16 days relative to control", "assay_type": "functional", "details": "CAL-51, iv, read-out: TGI", "method_in_brief": "as §1"}, "CAL-51 [11]": {"system": "CAL-51", "test": "Antiproliferative activity against human CAL51 cells assessed as reduction in cell viability incubated for 12 to 72 hrs followed by compound washout measured after 72 hrs by Cell-Titer Glo assay", "assay_type": "functional, cell-based", "method_in_brief": "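Cal-51 seeded at 3000 cells/well, dosed next day (0.2% DMSO final), triplicate wells; exposure at 37 °C, 5% CO2 for 6, 12, 24, 48 or 72 h, then three medium washes and culture in fresh medium up to 72 h post treatment; viability read by CellTiter-Glo luminescence.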"}, "[12]": {"test": "MRT in SCID mouse at 5 mg/kg, iv", "assay_type": "ADME, organism-based", "details": "in vivo"}, "[13]": {"test": "Volume of distribution at steady state in rat at 2 mg/kg, iv", "assay_type": "ADME, organism-based", "details": "in vivo, read-out: Vdss"}, "ZR-75-30": {"system": "ZR-75-30", "test": "Antiproliferative activity against human ZR75-30 cells after 3 days by CellTiter-Glo assay", "assay_type": "cell-based", "details": "zr-75-30, 72 h", "method_in_brief": "(§2)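 Cell lines kept in vendor-recommended growth media; 3-day compound exposure, then CellTiter-Glo luminescence read. Percent inhibition per concentration normalized to DMSO control, triplicate wells.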"}, "CAL-51 [14]": {"system": "CAL-51", "test": "Antiproliferative activity against human CAL51 cells xenografted in SCID mouse assessed as tumor growth inhibition at 20 mg/kg, iv administered every 3 days for 16 days relative to control", "assay_type": "functional", "details": "CAL-51, iv, read-out: TGI", "method_in_brief": "as §1"}, "[15]": {"test": "Metabolic stability in rat liver S9 fraction assessed as percent of compound remaining after 60 mins", "assay_type": "ADME, tissue-based", "details": "read-out: Stability"}, "[16]": {"biological_target": "T4, Phosphatidylinositol 5-phosphate 4-kinase type-2 gamma (Homo sapiens, UniProt Q8TBX8)", "T4 sequence (Q8TBX8 whole entry)": "T3 sequence (whole entry)", "test": "Inhibition of PIP4K2C in human HCT116 cell lysate after 1 hr by LC-MS/MS analysis relative to control"}, "[17]": {"biological_target": "Dual specificity tyrosine-phosphorylation-regulated kinase 1B (Homo sapiens, UniProt Q9Y463)", "sequence (Q9Y463 whole entry, looked up)": "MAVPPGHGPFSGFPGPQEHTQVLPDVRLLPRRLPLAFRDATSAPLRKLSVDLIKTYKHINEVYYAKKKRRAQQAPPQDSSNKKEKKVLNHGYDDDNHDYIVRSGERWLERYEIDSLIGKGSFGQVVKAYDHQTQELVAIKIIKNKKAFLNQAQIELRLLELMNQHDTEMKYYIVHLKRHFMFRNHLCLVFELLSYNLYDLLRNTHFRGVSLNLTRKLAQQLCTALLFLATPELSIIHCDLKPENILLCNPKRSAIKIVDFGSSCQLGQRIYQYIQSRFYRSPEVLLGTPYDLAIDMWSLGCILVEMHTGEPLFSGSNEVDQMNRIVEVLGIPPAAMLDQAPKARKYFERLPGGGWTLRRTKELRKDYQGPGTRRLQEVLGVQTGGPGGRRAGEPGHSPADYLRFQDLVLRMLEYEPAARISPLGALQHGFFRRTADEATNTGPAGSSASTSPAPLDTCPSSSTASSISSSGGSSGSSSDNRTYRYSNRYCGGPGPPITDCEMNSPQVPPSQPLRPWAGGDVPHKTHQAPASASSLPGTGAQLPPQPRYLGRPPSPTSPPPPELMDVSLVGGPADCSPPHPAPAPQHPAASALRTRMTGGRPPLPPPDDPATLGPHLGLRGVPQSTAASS", "details": "3 uM"}, "Mus musculus [18]": {"system": "Mus musculus", "test": "Toxicity in SCID mouse xenografted with human CAL51 cells assessed as loss in body weight at 20 mg/kg, iv administered every 3 days for 16 days relative to control", "assay_type": "organism-based", "details": "in vivo"}, "[19]": {"biological_target": "Dual specificity protein kinase CLK1 (Homo sapiens) (UniProt P49759)", "sequence (P49759 whole entry, looked up)": "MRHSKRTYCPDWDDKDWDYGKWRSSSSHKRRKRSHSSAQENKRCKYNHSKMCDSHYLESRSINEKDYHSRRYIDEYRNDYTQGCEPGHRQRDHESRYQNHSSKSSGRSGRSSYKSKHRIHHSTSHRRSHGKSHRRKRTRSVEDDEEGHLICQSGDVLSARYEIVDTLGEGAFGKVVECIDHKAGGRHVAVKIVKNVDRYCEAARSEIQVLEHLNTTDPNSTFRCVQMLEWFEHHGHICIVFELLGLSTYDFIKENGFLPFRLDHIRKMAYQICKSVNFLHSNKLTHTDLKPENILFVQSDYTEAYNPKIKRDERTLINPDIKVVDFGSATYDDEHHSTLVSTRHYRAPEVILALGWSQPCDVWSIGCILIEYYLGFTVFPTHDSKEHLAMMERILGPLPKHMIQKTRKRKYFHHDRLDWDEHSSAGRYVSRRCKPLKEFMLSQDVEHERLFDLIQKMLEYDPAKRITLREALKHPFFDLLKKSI", "details": "3 uM"}, "[20]": {"test": "Clearance in rat at 2 mg/kg, iv", "assay_type": "ADME, organism-based", "details": "in vivo"}, "MDA-MB-361": {"system": "MDA-MB-361", "test": "Antiproliferative activity against human MDA-MB-361 cells after 3 days by CellTiter-Glo assay", "assay_type": "cell-based", "details": "mda-mb-361, 72 h", "method_in_brief": "as §2"}, "[21]": {"biological_target": "T5, Dual specificity tyrosine-phosphorylation-regulated kinase 3 (Homo sapiens) (UniProt O43781)", "T5 sequence (whole entry)": "T2 sequence (O43781 whole entry)", "details": "3 uM"}},
  "note": "The source made the active and inactive calls. No cut-off for these calls is given here.",
  "data": [
    {"smiles": "CNC(=O)c1ccc(Nc2nc(OC3CCCC3)c3c(-c4ccc5nc(C)oc5c4)c[nH]c3n2)c(OC)c1", "values": [
      {"measurement": "inhibition", "setting": "[1]", "result": "> 80", "unit": "%"},
      {"measurement": "IC50", "setting": "[2]", "result": 0.099, "unit": "µM"},
      {"measurement": "Activity", "setting": "Mus musculus [3]", "result": 5, "unit": "%"},
      {"measurement": "Activity", "setting": "[4]", "result": "> 75", "unit": "%"},
      {"measurement": "inhibition in vivo at 10 mg/kg", "setting": "CAL-51 [5]", "result": 71, "unit": "%"},
      {"measurement": "clearance", "setting": "[6]", "result": 8.48, "unit": "mL/min/kg"},
      {"measurement": "remaining at 1 h", "setting": "[7]", "result": 91, "unit": "%"},
      {"measurement": "inhibition", "setting": "[8]", "result": "> 80", "unit": "%"},
      {"measurement": "IC50", "setting": "[9]", "result": 0.104, "unit": "µM"},
      {"measurement": "inhibition in vivo at 20 mg/kg", "setting": "CAL-51 [10]", "result": 70, "unit": "%"},
      {"measurement": "Activity", "setting": "CAL-51 [11]", "result": "Active"},
      {"measurement": "MRT", "setting": "[12]", "result": 5.2, "unit": "h"},
      {"measurement": "Vd", "setting": "[13]", "result": 2.3, "unit": "L/kg"},
      {"measurement": "Activity", "setting": "ZR-75-30", "result": "Non-Toxic"},
      {"measurement": "inhibition in vivo at 20 mg/kg", "setting": "CAL-51 [14]", "result": 71, "unit": "%"},
      {"measurement": "remaining at 1 h", "setting": "[15]", "result": 98, "unit": "%"},
      {"measurement": "IC50", "setting": "[16]", "result": 1.3, "unit": "µM"},
      {"measurement": "inhibition", "setting": "[17]", "result": "> 80", "unit": "%"},
      {"measurement": "Activity", "setting": "Mus musculus [18]", "result": 17, "unit": "%"},
      {"measurement": "inhibition", "setting": "[19]", "result": "> 80", "unit": "%"},
      {"measurement": "clearance", "setting": "[20]", "result": 9.3, "unit": "mL/min/kg"},
      {"measurement": "Activity", "setting": "MDA-MB-361", "result": "Non-Toxic"},
      {"measurement": "inhibition", "setting": "[21]", "result": "> 80", "unit": "%"}
    ]}
  ]
}
